Test results as given in ChEMBL document CHEMBL3797182, “In vitro evaluation of imidazo[4,5-c]quinolin-2-ones as gametocytocidal antimalarial agents” (Bioorg Med Chem Lett, 2016).

How the values were obtained:
Plasmodium falciparum [1] = test: Gametocytocidal activity against Plasmodium falciparum after 72 hrs by Alamar Blue assay; type: functional, organism-based
Plasmodium falciparum [2] = test: Selectivity ratio of IC50 for chloroquine-sensitive late gametocytic stage (III to V) of Plasmodium falciparum 3D7 to IC50 for chloroquine-sensitive asexual blood stage of Plasmodium falciparum 3D7; type: functional
Plasmodium falciparum [3] = test: Gametocytocidal activity against chloroquine-sensitive late gametocytic stage (III to V) of Plasmodium falciparum 3D7 after 72 hrs by Alamar Blue assay; type: functional, organism-based; conditions: 3D7, 72 h
Procedure, shortened: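 Late-stage (III–V) P. falciparum 3D7 gametocytes. AlamarBlue redox indicator reads cytosolic metabolic activity as a measure of gametocyte viability. 1536-well format, 11-point dose-response, duplicates. Torin 2 positive control, DMSO negative control.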

HepG2 = test: Cytotoxicity against human HepG2 cells assessed as cell viability after 24 hrs; type: cell-based; conditions: HepG2, 24 h
Procedure, shortened: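 HepG2 cell viability as general cytotoxicity. 1536-well, 11-point dose-response in duplicate, top concentration 46 μM. Torin 2 positive control, DMSO negative control.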

Plasmodium falciparum [4] = test: Antimalarial activity against chloroquine-sensitive asexual blood stage of Plasmodium falciparum 3D7 infected in RBC after 72 hrs by SYBR Green assay; type: functional, organism-based; conditions: 3D7, 72 h
Procedure, shortened: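 Asexual blood-stage P. falciparum 3D7 (chloroquine-sensitive) parasites. 1536-well format, 11-point dose-response, duplicate tests. Torin 2 served as positive control and DMSO as negative control.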

IC50 (Plasmodium falciparum [4])	SMILES	IC50 (Plasmodium falciparum [1])	Ratio IC50 (Plasmodium falciparum [2])	IC50 (Plasmodium falciparum [3])	IC50 (HepG2)
–	Nc1ccc(-c2ccc3ncc4ccc(=O)n(-c5cccc(C(F)(F)F)c5)c4c3c2)cn1	8 nM	–	–	–
733 nM	Cc1ccc(-c2ccc3ncc4c(c3c2)n(-c2cccc(C(F)(F)F)c2)c(=O)n4C)cc1	–	1	524 nM	> 45000 nM
452 nM	Cn1c(=O)n(-c2cccc(C(F)(F)F)c2)c2c3cc(-c4ccc(S(N)(=O)=O)cc4)ccc3ncc21	–	1	816 nM	> 45000 nM
2580 nM	N#Cc1ccc(-c2ccc3ncc4[nH]c(=O)n(-c5cccc(C(F)(F)F)c5)c4c3c2)cc1	–	1	6330 nM	> 45000 nM
5190 nM	Cc1ccc(-c2ccc3ncc4[nH]c(=O)n(-c5cccc(C(F)(F)F)c5)c4c3c2)cc1	–	1	7050 nM	> 45000 nM
3930 nM	CCn1c(=O)n(-c2cccc(C(F)(F)F)c2)c2c3cc(-c4ccc(Cl)cc4)ccc3ncc21	–	1	10400 nM	> 45000 nM
184 nM	Cn1c(=O)n(-c2cccc(C(F)(F)F)c2)c2c3cc(-c4cccc(C#N)c4)ccc3ncc21	–	11.7	2160 nM	> 45000 nM
1690 nM	O=c1[nH]c2cnc3ccc(-c4ccc(Cl)cc4)cc3c2n1-c1cccc(C(F)(F)F)c1	–	1	3560 nM	> 45000 nM
7330 nM	Cn1c(=O)n(-c2cccc(C(F)(F)F)c2)c2c3cc(-c4ccc(C#N)cc4)ccc3ncc21	–	1	11000 nM	> 45000 nM
874 nM	N#Cc1cccc(-c2ccc3ncc4[nH]c(=O)n(-c5cccc(C(F)(F)F)c5)c4c3c2)c1	–	1	2790 nM	> 45000 nM
1570 nM	O=c1[nH]c2cnc3ccc(-c4ccc(F)cc4)cc3c2n1-c1cccc(C(F)(F)F)c1	–	1	1830 nM	> 45000 nM
948 nM	NS(=O)(=O)c1ccc(-c2ccc3ncc4[nH]c(=O)n(-c5cccc(C(F)(F)F)c5)c4c3c2)cc1	–	1	2330 nM	> 45000 nM
1750 nM	Cn1c(=O)n(-c2cccc(C(F)(F)F)c2)c2c3cc(-c4ccc(Cl)cc4)ccc3ncc21	–	1	1860 nM	> 45000 nM
3180 nM	Cn1c(=O)n(-c2cccc(C(F)(F)F)c2)c2c3cc(-c4ccc(F)cc4)ccc3ncc21	–	1	5590 nM	> 45000 nM
